Results taken from paper PMC6147567 (Molecules : A Journal of Synthetic Chemistry and Natural …, 2005).
pIC50: −log10 of the molar value.

Columns and labels:
[1] = target: xanthine oxidase (Xox) from buttermilk (Bos taurus, UniProt P80457); experiment: Inhibition of xanthine oxidase, hypoxanthine oxidation test; format: biochemical; conditions: for inhibition of Xox (in words): Xox from buttermilk
Method in brief: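 Buttermilk enzyme assayed by hypoxanthine oxidation at 48–150 μM substrate in 50 mM phosphate, pH 7.0, 25 °C. Product formation was followed at 300 nm in a thermostatted spectrophotometer. Inhibitor concentrations were set spectrophotometrically from absorption data and reached up to ~300 μM. IC50 was obtained at more than one hypoxanthine level, and 'no inhibition' means none detected up to 300 μM.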

[2] = target: T1, rabbit muscle guanine deaminase (GDA) (Oryctolagus cuniculus, UniProt G1T386); experiment: Guanine deaminase assay with 8-azaguanine as substrate; format: biochemical; conditions: concentrations up to 150 μM, 50 mM phosphate pH 6.1, 25 °C
T1 sequence (G1T386 1-454): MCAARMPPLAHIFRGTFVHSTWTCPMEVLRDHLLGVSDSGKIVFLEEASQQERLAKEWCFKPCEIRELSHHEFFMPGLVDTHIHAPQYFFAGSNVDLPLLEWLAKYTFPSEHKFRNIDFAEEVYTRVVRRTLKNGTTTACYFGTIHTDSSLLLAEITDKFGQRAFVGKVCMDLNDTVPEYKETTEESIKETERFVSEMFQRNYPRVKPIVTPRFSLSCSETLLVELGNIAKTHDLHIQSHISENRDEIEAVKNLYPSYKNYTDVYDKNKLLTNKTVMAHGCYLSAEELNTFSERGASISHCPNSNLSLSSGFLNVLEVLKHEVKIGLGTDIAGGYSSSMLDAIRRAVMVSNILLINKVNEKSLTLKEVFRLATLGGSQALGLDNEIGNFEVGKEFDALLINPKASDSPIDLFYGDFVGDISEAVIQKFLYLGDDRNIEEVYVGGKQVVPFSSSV
Method in brief: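 Commercial guanine deaminase, assayed at pH 6.1 with ~50 μM 8-azaguanine as substrate. Reaction followed at 265 nm in a thermostatted UV spectrophotometer; default temperature for the work was 25 °C. Test compound concentrations were determined spectrophotometrically from absorption data and ranged up to ~300 μM.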

xanthine oxidase (Xox) = conditions: cited from earlier work

xanthine oxidase (Xox) from buttermilk, sequence (P80457 whole entry): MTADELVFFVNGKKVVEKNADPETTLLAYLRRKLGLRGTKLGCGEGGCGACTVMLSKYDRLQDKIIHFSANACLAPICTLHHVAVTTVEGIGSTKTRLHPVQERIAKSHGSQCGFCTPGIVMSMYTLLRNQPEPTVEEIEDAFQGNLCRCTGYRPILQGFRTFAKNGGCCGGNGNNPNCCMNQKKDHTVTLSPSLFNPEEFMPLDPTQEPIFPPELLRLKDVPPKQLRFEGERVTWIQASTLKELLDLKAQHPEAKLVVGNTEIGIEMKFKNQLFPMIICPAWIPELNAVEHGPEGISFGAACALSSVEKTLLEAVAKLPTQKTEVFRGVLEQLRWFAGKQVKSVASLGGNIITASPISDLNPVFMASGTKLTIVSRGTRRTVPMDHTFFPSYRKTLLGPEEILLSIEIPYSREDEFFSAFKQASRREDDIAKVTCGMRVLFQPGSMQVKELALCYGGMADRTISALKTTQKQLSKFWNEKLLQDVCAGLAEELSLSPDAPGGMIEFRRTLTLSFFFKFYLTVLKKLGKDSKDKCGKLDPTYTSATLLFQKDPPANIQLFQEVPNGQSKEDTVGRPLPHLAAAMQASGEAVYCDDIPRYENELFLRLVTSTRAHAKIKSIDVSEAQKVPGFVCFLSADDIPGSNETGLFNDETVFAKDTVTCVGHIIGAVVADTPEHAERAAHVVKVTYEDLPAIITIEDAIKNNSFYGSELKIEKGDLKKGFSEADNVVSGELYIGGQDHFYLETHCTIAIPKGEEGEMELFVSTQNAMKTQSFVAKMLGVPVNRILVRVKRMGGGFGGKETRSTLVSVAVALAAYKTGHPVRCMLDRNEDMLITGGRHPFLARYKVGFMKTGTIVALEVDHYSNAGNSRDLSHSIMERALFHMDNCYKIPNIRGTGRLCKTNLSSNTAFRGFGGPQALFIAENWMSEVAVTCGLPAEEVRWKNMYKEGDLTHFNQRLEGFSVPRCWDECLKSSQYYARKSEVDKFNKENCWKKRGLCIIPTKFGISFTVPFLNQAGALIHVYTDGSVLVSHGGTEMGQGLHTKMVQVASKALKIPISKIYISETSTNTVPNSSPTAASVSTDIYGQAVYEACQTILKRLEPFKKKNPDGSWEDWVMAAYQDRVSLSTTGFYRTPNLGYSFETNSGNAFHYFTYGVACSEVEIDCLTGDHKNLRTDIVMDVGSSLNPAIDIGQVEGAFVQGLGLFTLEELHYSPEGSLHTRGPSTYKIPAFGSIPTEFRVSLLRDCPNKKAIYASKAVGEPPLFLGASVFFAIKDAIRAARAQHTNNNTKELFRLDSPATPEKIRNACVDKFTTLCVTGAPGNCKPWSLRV

Row | Structure (SMILES) | pIC50 [1] | inhibition of Xox (in words) [1] | also measured
1 | CSc1nnc2[nH]nc(C)c2n1 [Compound 1, 3-Methyl-5-methylsulfanyl-1H-pyrazolo[4,3-e][1,2,4]triazine] | ~3.52 | moderate inhibitory activity | inhibition of Xox (in words) ([1]; listed as S-methyl derivative): detectable inhibition
2 | Cc1n[nH]c2nnc(N)nc12 [Compound 4, 5-Amino-3-methyl-1H-pyrazolo[4,3-e][1,2,4]triazine] | < 3.52 | – | activity as a substrate of GDA [2]: did not show any activity; activity as an inhibitor of GDA [2]: did not show any activity
3 | Cc1n[nH]c2nncnc12 [Compound 7, 3-Methyl-1H-pyrazolo[4,3-e][1,2,4]triazine] | – | Only weak inhibition | inhibition of Xox (in words) ([1]; listed as 3-methyl-7-azapyrazolo[4,3-d]pyrimidine): detectable inhibition
4 | Cc1nn(C)c2nncnc12 [Compound 8, 1,3-dimethyl-1H-pyrazolo[4,3-e][1,2,4]triazine] | < 3.52 | – | –
5 | Oc1ncnc2[nH]ncc12 [allopurinol] | – | – | inhibition of xanthine oxidase (in words) (xanthine oxidase (Xox)): strong inhibitors
